# Screening data deposited in PubChem BioAssay by several laboratories.
# RanGTP-Imp inh: inhibitors of RanGTP-importin-beta interaction, primary screen, biochemical, FRET, CFP-Ran, YFP-importin-beta, homogeneous | cell-free CFP-Ran/YFP-importin-beta FRET ratio | inhibition, % (test concentration not listed) | actives 1.1% (n = 300,000) | AID 2216;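 active means more than half of the replicate wells show a fall in the fluorescence ratio signal beyond about 16%, limit read from the data, passing the limit was not always enough; inconclusive means exactly half of the replicate wells pass the set limit; inactive means fewer than half of replicates pass the limit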
# Vif inh: HIV Vif inhibition; HEK293T cells, Vif self-association by quenched fluorescence, imaging, 24 h; inhibition, % at 7.49 µM; AID 602346; actives 0.35% (n = 340,000); in the data active means inhibition above about 50%, passing the limit was not always enough; inconclusive means no clear call, values can overlap the other calls; inactive means below about 31%
# Runt-CBFb FRET: blocks binding of human RUNX1 Runt domain to CBFb; actives 0.46% (n = 220,000); AID 1496; Cerulean-Runt/Venus-CBFb FRET ratio 530/480, 1 h; inhibition, % at 20 µM; Q01196+Q13951;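 active means inhibition over about 50% at 20 µM in the single-dose screen, limit read from the data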
# Target sequence (Q01196 whole entry, looked up, the tested form may be a part): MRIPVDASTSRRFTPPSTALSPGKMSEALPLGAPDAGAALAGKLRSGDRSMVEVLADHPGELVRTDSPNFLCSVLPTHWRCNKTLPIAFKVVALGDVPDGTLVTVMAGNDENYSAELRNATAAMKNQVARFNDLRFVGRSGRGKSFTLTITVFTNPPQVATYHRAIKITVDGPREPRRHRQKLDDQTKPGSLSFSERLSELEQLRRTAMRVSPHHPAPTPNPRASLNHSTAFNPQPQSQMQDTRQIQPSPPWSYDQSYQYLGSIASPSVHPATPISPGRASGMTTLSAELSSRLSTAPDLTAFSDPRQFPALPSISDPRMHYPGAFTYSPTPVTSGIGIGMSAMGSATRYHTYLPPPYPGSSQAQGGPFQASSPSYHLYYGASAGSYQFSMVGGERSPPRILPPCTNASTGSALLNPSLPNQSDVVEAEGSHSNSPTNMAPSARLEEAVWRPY
# Target sequence (Q13951 whole entry, looked up, the tested form may be a part): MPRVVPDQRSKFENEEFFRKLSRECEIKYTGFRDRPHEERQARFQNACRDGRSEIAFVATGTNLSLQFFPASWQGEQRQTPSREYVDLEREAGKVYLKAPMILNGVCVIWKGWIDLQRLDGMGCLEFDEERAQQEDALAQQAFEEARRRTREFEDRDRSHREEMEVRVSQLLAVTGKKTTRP
#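 Buffer or medium: Tris pH 7.5 buffer with BSA. Assay system: Cerulean-labeled Runt domain protein. Amount: each fluorescent fusion protein 100 nM. Read-out basis: loss of energy transfer signal. Incubation: 1 h compound exposure, room temperature. Probe or stimulus: Venus-CBFb binding partner, 100 nM. Detection: FRET, excitation 422 nm, emission at 530 and 480 nm.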
# Runt-SMMHC FRET: inhibitors of human RUNX1 Runt domain binding to CBFb-SMMHC; Q01196+Q13951; Cerulean-Runt/Venus-CBFb-SMMHC FRET ratio 530/480, 1 h; inhibition, % at 20 µM; actives 0.74% (n = 220,000); AID 1434;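 active means mean inhibition across duplicate retests at 20 µM reaching about 50%, limit read from the data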;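 further: inhibitors lower the FRET ratio by blocking Runt binding to CBFb-SMMHC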
# Rce1 inh: yeast Ras-converting enzyme inhibition; yeast membranes, quenched prenylated peptide cleavage fluorescence; actives 0.27% (n = 290,000); calls only;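 active means fall in fluorescence gain of 50% or more versus controls, with final raw signal at or below 3038400; inconclusive means same 50% fall but final raw signal above 3038400; inactive means fall in fluorescence gain under 50%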
# YIC counter: counter-screen: alters YIC FRET probe signal | shares compounds with RanGTP-Imp inh | Purified YIC probe, intramolecular FRET ratio YFP/CFP | IC50, µM | actives 40% (n = 1,000);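 active means fitted half-maximal inhibitory concentration no more than tenfold above the top dose tested; inconclusive means flat fit with 30 to 70% activity, or poor fit; inactive means half-maximal concentration beyond tenfold above the top dose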
# Hits are given with their value; i = inactive; ? = inconclusive; nt = no result given; ! = not confirmed by another sample. A selection: hits, their analogues and other compounds. The true share with any hit is near 1.7%.
SMILES,RanGTP-Imp inh,Vif inh,Runt-CBFb FRET,Runt-SMMHC FRET,Rce1 inh,YIC counter
CC(=O)O/N=C/c1c(Cl)n(C)c2ccccc12,48,i,i,i,i,i
CC(=O)N1c2ccc(S(=O)(=O)N3CCC(C(=O)Nc4cccc(C(F)(F)F)c4)CC3)cc2CC1C (stereo unspecified),i,i,nt,nt,i,nt
Cc1ccc2c(c1)N(C)/C(=C/c1cccc[n+]1C)S2,i,nt,nt,nt,i,nt
CC(=O)c1ccc(NC(=O)c2ccc3snnc3c2)cc1,i,i,nt,nt,i,nt
Cc1cc(CNC(=O)COc2ccccc2)c2ccccc2n1,i,i,i,i,i,nt
Fc1ccc(-c2cc3nc(-c4ccccc4)cc(N4CCOCC4)n3n2)cc1,i,i,i,i,nt,nt
CCOC(=O)c1sc(NC(=O)C2CC(=O)N(c3ccc(OC)cc3)C2)nc1C (stereo unspecified),i,i,nt,nt,i,nt
COc1cc(OC)cc(C(=O)NCCNc2nc3cc(C)cc(C)c3cc2C#N)c1,17.7,i,nt,nt,i,20.8
COc1ccc(NC(=O)c2ccc3snnc3c2)cc1,96.0,nt,i,i,i,i
CCN(CC)CCCNC(=S)N(Cc1cccs1)Cc1cc2cc3c(cc2[nH]c1=O)OCCO3,22.1,nt,i,i,i,i
Oc1ccc(/C=N/Nc2cc(N3CCOCC3)nc(N3CCOCC3)n2)cc1,22,i,nt,nt,i,i
CC(=O)N(/N=C1\Sc2ccccc2C1=O)c1ccccc1C,23.8,i,nt,i,i,39.9
O=C(CSc1ncnc2ccccc12)N1CCCC1,i,nt,i,i,i,nt
Cc1ccc(C)c(N(C)C(=O)CCS(=O)(=O)c2cccc3nonc23)c1,i,i,nt,nt,i,nt
CCOC(=O)c1c(NC(=O)C2CCCCC2)sc2c1CCN(C(C)C)C2,40,i,nt,nt,i,i
Cn1c(N/N=C/c2c[nH]c3ccccc23)nc2ccccc21,i,i,i,i,i,nt
O=C1CN(S(=O)(=O)c2cc(Br)ccc2Br)CCN1,nt,i,nt,nt,nt,nt
Cc1ccc(-c2c(C(=O)N/N=C/c3ccc4c(c3)OCO4)nnn2-c2nonc2N)cc1,22.8,i,nt,nt,i,i
CCCNC(=O)NC(=O)CSc1nncs1,i,i,i,i,i,nt
CC(C)(C)C(=O)NC(=S)Nc1ccc(S(=O)(=O)Nc2nccs2)cc1,17,i,i,i,i,i
CC1CC1c1ccc(/C=C(\C#N)C(=O)Nc2ccccc2Cl)o1 (stereo unspecified),36.5,i,i,i,i,52.3
O=C(CCCCCN1C(=O)c2ccccc2C1=O)Nc1ccccc1,i,i,i,i,i,nt
CCOC(=O)c1sc(NC(=O)Nc2ccc(F)cc2)nc1C,18,i,i,i,i,i
COC(=O)[C@@H]1[C@H]2C[C@H]3c4[nH]c5ccccc5c4CCN3C[C@@H]2CC[C@@H]1O,26!,i,nt,nt,i,i
N#C/C(=C\c1ccc(N2CCOCC2)o1)C(=O)Nc1ccc(O)cc1,?,i,i,i,nt,nt
SMILES,RanGTP-Imp inh,Vif inh,Runt-CBFb FRET,Runt-SMMHC FRET,Rce1 inh,YIC counter
CC1=Nc2ccccc2/C1=C\c1sc(Nc2ccc(C)cc2)nc1O,21.4,i,i,i,i,i
COc1ccc(S(=O)(=O)Nc2cc3c4c(c2)CCN4C(=O)CC3)cc1C,i,i,nt,nt,i,nt
COc1ccc(-c2c(N)nnc3c2[nH]c2ccccc23)cc1OC,27,i,i,i,i,i
Cc1cccc(NC(=O)C2CCCN(S(=O)(=O)c3ccc4[nH]c(=O)ccc4c3)C2)c1 (stereo unspecified),i,i,nt,nt,i,nt
CCC(C)(C)n1nnnc1C(c1ccc2ncccc2c1)N1CCN(c2nc3ccccc3s2)CC1 (stereo unspecified),i,i,i,i,i,nt
CCOCCCNC(=O)c1cc(-c2ccc(Br)s2)nc2ccccc12,19.3,i,nt,nt,i,27.9
Clc1ccc(/C=C/c2ncc3ccccn23)cc1,24,i,nt,nt,i,2.5
Cc1cc(C)c(N=Cc2c(O)c3ccccc3oc2=O)c(C)c1,i,i,nt,nt,i,nt
CCCCNC(=O)c1cc2cc(OC)ccc2[nH]1,i,i,i,i,i,nt
COc1cccc(-c2cc(C(=O)NC3CC3)c3ccccc3n2)c1,19.0,i,nt,nt,i,i
NC(=S)NN=C1C=CCCC1,nt,i,nt,nt,nt,nt
COCCNc1cc(C)nc2cc(-c3ccc(C)cc3)nn12,19.2,i,i,i,i,3.77
Oc1ccc(/C=N/Nc2nc(N3CCCC3)nc(N3CCCC3)n2)cc1O,i,i,i,i,i,nt
CC1CC1c1ccc(/C=C(\C#N)C(=O)Nc2ccc(Cl)cc2)o1 (stereo unspecified),16.1,i,i,i,i,i
CC(C)CC(NC(N)=O)C(=O)OCC(=O)Nc1ccc(OC(F)F)cc1 (stereo unspecified),i,i,i,i,i,nt
CC(C)(C)NC(=O)C(c1ccco1)N(Cc1ccc(F)cc1)C(=O)c1snc(C(N)=O)c1N (stereo unspecified),28,i,i,i,i,i
CCCn1ncc(CN2CCC(n3nccc3NC(=O)c3ccccc3Cl)CC2)c1C,i,i,nt,nt,i,nt
CCN1CCc2c(sc(NC(=O)Cc3ccccc3)c2C(=O)OC)C1,42,i,nt,nt,i,i
Cc1ccc(C2C(C#N)=C(N)SC(N)=C2C#N)cc1,nt,i,i,i,nt,nt
COc1ccc([C@H]2CC(=O)C=C(c3ccc(C(=O)O)cc3)C2)cc1OC,nt,i,nt,nt,nt,nt
COc1ccc(CNS(=O)(=O)c2ccc3c(c2)NC(=O)C(C)S3)cc1 (stereo unspecified),?,i,nt,nt,i,nt
Oc1nc(Nc2ccc(F)cc2)sc1/C=C1\C=Nc2ccccc21,19.3,i,i,i,i,i
Cc1c(CC(=O)NCC(=O)NCC(=O)N[C@@H](Cc2ccccc2)C(=O)O)c(=O)oc2c(C)c(O)ccc12,nt,i,nt,nt,nt,nt
CCOC(=O)/C=C1\SCC(=O)N1CC(=O)Nc1ccc(OC)c(OC)c1,i,i,i,i,i,nt
COc1ccccc1C(=O)NCCNc1nc2cc(C)cc(C)c2cc1C#N,18.9,i,nt,nt,i,40
SMILES,RanGTP-Imp inh,Vif inh,Runt-CBFb FRET,Runt-SMMHC FRET,Rce1 inh,YIC counter
COc1cc(C(=O)NCCNc2nc3cc(C)ccc3cc2C#N)cc(OC)c1OC,17.4,i,nt,nt,i,29.5
Cc1ccc(/C=C2/C(=O)c3ccc(C(=O)O)cc3C2=O)o1,19.4,i,i,i,i,i
Cc1cc(CNC(=O)COc2ccc(F)cc2)c2ccccc2n1,17.5,i,i,i,i,i
CCCc1n(CC(O)COCc2ccccc2)c2ccccc2[n+]1C (stereo unspecified),35.1,i,i,i,i,i
CCC(=O)N(CC(=O)Nc1sc(C)c(C)c1C(N)=O)C1CCCC1,22,i,i,i,i,i
COc1ccc(CNC(=O)CSc2nnc3c(Cl)cc(C(F)(F)F)cn23)cc1OC,i,i,i,i,i,nt
Cc1cc(C)nc(N2CCC(C(=O)Nc3cccc(C(F)(F)F)c3)CC2)n1,?,i,i,i,i,nt
O=C(NCC1CCCO1)c1cc2nc(-c3ccco3)cc(C(F)(F)Cl)n2n1 (stereo unspecified),i,i,nt,nt,i,nt
Cc1cccc(C)c1OCCNC(=O)C(=O)NCc1ccco1,i,i,i,i,i,nt
